Assay results from publication PMC5616077 (Toxicology Reports, 2016).
Entries after “also recorded” stand apart in the source; their conditions may differ.

Experiments:
HaCaT AHR-KD cells [1] = test: Targeted metabolomics; type: cell-based, human; conditions: 48 h
Method in brief: (§1)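 Cells in DMEM with 10% FCS were seeded at 1 × 10^5 cells/mL and exposed 24 h later for 48 h, 4 replicates; vehicle controls got 0.1% DMSO. Cells were washed with ice-cold 155 mM ammonium formate pH 7.4, pelleted, weighed and snap-frozen. Extracts went on the p180 kit with isotope-labelled standards, phenylisothiocyanate derivatisation and 5 mM ammonium acetate/methanol extraction. Read by LC–MS/MS (positive) and FIA-MS/MS (±), MRM; μM normalised to pellet weight.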

MTT assay [2] = type: cell-based, human; conditions: human, HaCaT wild-type (WT) cells; for EC50 at 48 h: calculated EC50 (cytotoxicity, viability), HaCaT WT, MTT
HaCaT WT cells [3] = test: Targeted metabolomics; type: cell-based, human; conditions: 48 h; for change of Gln level vs control (in words) / change of PCaa_C36:2 level vs control (in words) / C4:1 concentration / C4 concentration / C6 (C4:1-DC) concentration / C10:2 concentration / C12-DC concentration / C12:1 concentration / C18:1-OH concentration / C18:2 concentration / Gln concentration / PCaa_C32:2 concentration / PCaa_C36:2 concentration / PCae_C32:1 concentration / PCae_C34:2 concentration / PCae_C34:3 concentration / PCae_C36:2 concentration / PCae_C36:3 concentration / PCae_C38:1 concentration / PCae_C38:2 concentration / PCae_C38:3 concentration / PCae_C38:4 concentration / PCae_C40:4 concentration / PCae_C40:5 concentration / SM_C16:1 concentration / alpha-AAA concentration / change of alpha-AAA level vs control (in words) / change of carnitines (e.g. C18:2) vs control (in words): BAP 1 μM, DALP 0.01 μM; for change of Gln level vs control (in words) / change of PCaa_C36:2 level vs control (in words) / C4:1 concentration / C4 concentration / C6 (C4:1-DC) concentration / C10:2 concentration / C12-DC concentration / C12:1 concentration / C18:1-OH concentration / C18:2 concentration / Gln concentration / PCaa_C32:2 concentration / PCaa_C36:2 concentration / PCae_C32:1 concentration / PCae_C34:2 concentration / PCae_C34:3 concentration / PCae_C36:2 concentration / PCae_C36:3 concentration / PCae_C38:1 concentration / PCae_C38:2 concentration / PCae_C38:3 concentration / PCae_C38:4 concentration / PCae_C40:4 concentration / PCae_C40:5 concentration / SM_C16:1 concentration / alpha-AAA concentration: CRY 1 μM; for C4:1 concentration / C4 concentration / C6 (C4:1-DC) concentration / C10:2 concentration / C12-DC concentration / C12:1 concentration / C18:1-OH concentration / C18:2 concentration / Gln concentration / PCaa_C32:2 concentration / PCaa_C36:2 concentration / PCae_C32:1 concentration / PCae_C34:2 concentration / PCae_C34:3 concentration / PCae_C36:2 concentration / PCae_C36:3 concentration / PCae_C38:1 concentration / PCae_C38:2 concentration / PCae_C38:3 concentration / PCae_C38:4 concentration / PCae_C40:4 concentration / PCae_C40:5 concentration / SM_C16:1 concentration / alpha-AAA concentration: mean ± SD
Method in brief: as §1

CYP1A1 [4] = test: Western blot, protein level; type: cell-based, human; conditions: HaCaT WT, 24 h and 48 h
HaCaT WT cells [5] = test: Enzymatic determination of glutamine; type: cell-based, human; conditions: 48 h, BAP 1 μM, CRY 1 μM, DALP 0.01 μM
CYP1A1 [6] = test: Real-time PCR, AHR target gene induction; type: cell-based, human; conditions: for CYP1A1 mRNA induction (in words): 24 h, BAP/CRY 0.1-3.5 μM
HaCaT WT cells [7] = test: MTT assay; type: cell-based, human; conditions: HaCaT WT, 48 h, up to 20 μM
HaCaT AHR-KD cells [8] = test: MTT assay; type: cell-based, human; conditions: HaCaT AHR-KD, 48 h, up to 20 μM
CYP1B1 [9] = test: Western blot, protein level; type: cell-based, human; conditions: HaCaT WT, 24 h and 48 h
CYP1B1 [10] = test: Real-time PCR, AHR target gene induction; type: cell-based, human; conditions: for CYP1B1 mRNA induction (in words): 24 h
MTT assay [11] = type: cell-based, human; conditions: human, HaCaT AHR knockdown (AHR-KD) cells
[12] = tested on: carnitine palmitoyltransferase 1 (CPT1); conditions: liver of rats upon treatment; ref [55], [56]; cited from earlier work
[13] = HaCaT cells, 2 and 8 h, up to 1 μM, data not shown

SMILES	change of Gln level vs control (in words) (HaCaT WT cells [3])	change of PCaa_C36:2 level vs control (in words) (HaCaT WT cells [3])	C4:1 concentration (HaCaT WT cells [3]) [nmol/g pellet weight]	C4 concentration (HaCaT WT cells [3]) [nmol/g pellet weight]	C6 (C4:1-DC) concentration (HaCaT WT cells [3]) [nmol/g pellet weight]	C10:2 concentration (HaCaT WT cells [3]) [nmol/g pellet weight]	C12-DC concentration (HaCaT WT cells [3]) [nmol/g pellet weight]	C12:1 concentration (HaCaT WT cells [3]) [nmol/g pellet weight]	C18:1-OH concentration (HaCaT WT cells [3]) [nmol/g pellet weight]	C18:2 concentration (HaCaT WT cells [3]) [nmol/g pellet weight]	Gln concentration (HaCaT WT cells [3]) [nmol/g pellet weight]	PCaa_C32:2 concentration (HaCaT WT cells [3]) [nmol/g pellet weight]	PCaa_C36:2 concentration (HaCaT WT cells [3]) [nmol/g pellet weight]	PCae_C32:1 concentration (HaCaT WT cells [3]) [nmol/g pellet weight]	PCae_C34:2 concentration (HaCaT WT cells [3]) [nmol/g pellet weight]	PCae_C34:3 concentration (HaCaT WT cells [3]) [nmol/g pellet weight]	PCae_C36:2 concentration (HaCaT WT cells [3]) [nmol/g pellet weight]	PCae_C36:3 concentration (HaCaT WT cells [3]) [nmol/g pellet weight]	PCae_C38:1 concentration (HaCaT WT cells [3]) [nmol/g pellet weight]	PCae_C38:2 concentration (HaCaT WT cells [3]) [nmol/g pellet weight]	also measured
c1ccc2c(c1)cc1ccc3cccc4ccc2c1c34 [BAP, benzo[a]pyrene]	strongly lowered	increased	1.1 ± 0.1	2.5 ± 0.3	2.3 ± 0.2	1.0 ± 0.1	3.8 ± 0.2	1.2 ± 0.1	0.9 ± 0.1	1.0 ± 0.1	77.1 ± 18.2	103.6 ± 11.5	2039.2 ± 198.8	198.8 ± 17.1	238.2 ± 23.8	26.8 ± 3.1	354.1 ± 28.2	108.6 ± 10.5	29.7 ± 2.2	74.9 ± 6.3	change of Gln level vs control (in words) (HaCaT AHR-KD cells [1]; BAP 1 μM, CRY 1 μM, DALP 0.01 μM): decreased; viability at 48 h, 20 µM (MTT assay [2]): ~80%; PCae_C38:3 concentration (HaCaT WT cells [3]): 33.8 ± 3.9 nmol/g pellet weight; PCae_C38:4 concentration (HaCaT WT cells [3]): 69.0 ± 7.3 nmol/g pellet weight; PCae_C40:4 concentration (HaCaT WT cells [3]): 11.7 ± 1.5 nmol/g pellet weight; PCae_C40:5 concentration (HaCaT WT cells [3]): 30.0 ± 2.5 nmol/g pellet weight; SM_C16:1 concentration (HaCaT WT cells [3]): 35.3 ± 3.4 nmol/g pellet weight; alpha-AAA concentration (HaCaT WT cells [3]): 5.7 ± 1.8 nmol/g pellet weight; change of alpha-AAA level vs control (in words) (HaCaT WT cells [3]): strong down-regulation; change of carnitines (e.g. C18:2) vs control (in words) (HaCaT WT cells [3]): strong up-regulation
c1ccc2c(c1)cc1ccc3cccc4c5ccccc5c2c1c34 [DALP, dibenzo[a,l]pyrene]	strongly lowered	measurable but insignificant decrease	1.3 ± 0.1	2.9 ± 0.3	2.5 ± 0.2	1.1 ± 0.1	4.2 ± 0.2	1.4 ± 0.1	1.0 ± 0.0	1.1 ± 0.1	65.7 ± 23.9	81.9 ± 9.5	1417.7 ± 173.7	164.7 ± 17.4	170.7 ± 25.4	20.8 ± 3.3	235.3 ± 25.3	65.2 ± 8.9	18.7 ± 1.2	50.7 ± 5.2	metabolite levels vs control (in words) (HaCaT AHR-KD cells [1]; 0.01 μM): remained virtually unaffected; CYP1A1 protein induction (in words) (CYP1A1 [4]): no induction; relative Gln level, enzymatic assay (in words) (HaCaT WT cells [5]): downregulated approximately two-fold; CYP1A1 mRNA induction (in words) (CYP1A1 [6]; HaCaT WT, DALP 0.01-0.03 μM): only weakly increased; CYP1A1 mRNA induction at earlier time-points (in words) (CYP1A1 [6]; [13]): no significant induction; cytotoxicity / cell viability (in words) (HaCaT WT cells [7]): enhanced cytotoxicity; also recorded: very strong cytotoxicity; EC50 at 48 h (MTT assay [2]): 35 nM; cytotoxicity / cell viability (in words) (HaCaT AHR-KD cells [8]): remained unaffected; CYP1B1 protein induction (in words) (CYP1B1 [9]): no induction; CYP1B1 mRNA induction at earlier time-points (in words) (CYP1B1 [10]; [13]): no significant induction; PCae_C38:3 concentration (HaCaT WT cells [3]): 18.5 ± 1.8 nmol/g pellet weight; PCae_C38:4 concentration (HaCaT WT cells [3]): 38.1 ± 4.0 nmol/g pellet weight; PCae_C40:4 concentration (HaCaT WT cells [3]): 7.6 ± 0.5 nmol/g pellet weight; PCae_C40:5 concentration (HaCaT WT cells [3]): 16.5 ± 1.5 nmol/g pellet weight; SM_C16:1 concentration (HaCaT WT cells [3]): 25.5 ± 2.1 nmol/g pellet weight; alpha-AAA concentration (HaCaT WT cells [3]): 2.0 ± 1.1 nmol/g pellet weight; change of alpha-AAA level vs control (in words) (HaCaT WT cells [3]): strong down-regulation; change of carnitines (e.g. C18:2) vs control (in words) (HaCaT WT cells [3]): strong up-regulation
c1ccc2c(c1)ccc1c3ccccc3ccc21 [CRY, chrysene]	weakly	increased	0.9 ± 0.2	2.3 ± 0.5	1.9 ± 0.3	0.9 ± 0.1	3.3 ± 0.6	1.0 ± 0.2	0.8 ± 0.1	0.8 ± 0.1	114.3 ± 12.8	127.8 ± 17.3	2097.1 ± 262.1	231.2 ± 36.0	275.4 ± 48.2	29.7 ± 5.0	385.0 ± 53.6	120.5 ± 17.9	29.9 ± 5.0	78.0 ± 13.3	CYP1A1 protein induction (in words) (CYP1A1 [4]): moderate induction; relative Gln level, enzymatic assay (in words) (HaCaT WT cells [5]): could not confirm the effect; CYP1A1 mRNA induction (in words) (CYP1A1 [6]; HaCaT AHR-KD): no significant induction; CYP1A1 mRNA induction (in words) (CYP1A1 [6]; HaCaT WT, DALP 0.01-0.03 μM): inducing both genes in WT cells but less strongly; cytotoxicity / cell viability (in words) (HaCaT WT cells [7]): strong cytotoxic effects; EC50 at 48 h (MTT assay [2]): 3800 nM; cytotoxicity / cell viability (in words) (HaCaT AHR-KD cells [8]): strong cytotoxic effects; EC50 at 48 h (MTT assay [11]): 2000 nM; CYP1B1 protein induction (in words) (CYP1B1 [9]): moderate induction; CYP1B1 mRNA induction (in words) (CYP1B1 [10]; HaCaT AHR-KD, CRY 0.1-3.5 μM): no significant induction; CYP1B1 mRNA induction (in words) (CYP1B1 [10]; HaCaT WT, BAP/CRY 0.1-3.5 μM, DALP 0.01-0.03 μM): inducing both genes in WT cells but less strongly; SM, AC, LPC and BA concentrations vs control (in words) (HaCaT WT cells [3]; 1 μM): remained completely unaffected; PCae_C38:3 concentration (HaCaT WT cells [3]): 34.7 ± 5.8 nmol/g pellet weight; PCae_C38:4 concentration (HaCaT WT cells [3]): 70.5 ± 9.1 nmol/g pellet weight; PCae_C40:4 concentration (HaCaT WT cells [3]): 12.8 ± 2.0 nmol/g pellet weight; PCae_C40:5 concentration (HaCaT WT cells [3]): 33.3 ± 4.2 nmol/g pellet weight; SM_C16:1 concentration (HaCaT WT cells [3]): 35.0 ± 3.8 nmol/g pellet weight; alpha-AAA concentration (HaCaT WT cells [3]): 14.2 ± 3.8 nmol/g pellet weight
Clc1cc2c(cc1Cl)Oc1cc(Cl)c(Cl)cc1O2 [TCDD, 2,3,7,8-tetrachlorodibenzo-p-dioxin]																					increase of carnitine palmitoyltransferase 1 (CPT1) [12]: more than 3 fold
